Results reported in ChEMBL document CHEMBL1130025, “Dihydro(alkylthio)(naphthylmethyl)oxopyrimidines: novel non-nucleoside reverse transcriptase inhibitors of the S-DABO series” (J Med Chem, 1997).

How the values were obtained:
MT4 [1] = assay: Dose required to achieve 50% protection of MT-4 cells from the HIV-1 induced cytopathogenicity in HIV-1 infected MT-4 cells; details: Homo sapiens
MT4 [2] = assay: Dose required to reduce the viability of mock-infected cells by 50%; type: functional; details: Homo sapiens
Summary of the method: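 Mock-infected MT-4 cells (1×10^4 per well) were exposed to compound dilutions in parallel with the antiviral assay. After 4 days at 37 °C, viability was measured by MTT. CC50 is the dose reducing viable cell number by 50%.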

[3] = tested on: Human immunodeficiency virus type 1; assay: Selectivity index is the ratio of CC50 to EC50; details: Human immunodeficiency virus 1
[4] = target: Human immunodeficiency virus type 1 reverse transcriptase (Human immunodeficiency virus 1, UniProt Q72547); assay: Compound concentration required to inhibit the HIV-1 recombinant Reverse transcriptase (rRT) activity by 50%.

SMILES | EC50 (MT4 [1]) [µM] | CC50 (MT4 [2]) [µM] | Ratio [3] | IC50 [4] [µM]
Cc1c(O)nc(S)nc1COc1ccccc1 | > 300 | > 300 | – | –
Cc1c(O)nc(SC2CCCCC2)nc1CCc1ccccc1 | 27 | > 300 | > 11 | –
Cc1c(O)nc(SC2CCCCC2)nc1Cc1ccc2ccccc2c1 | 125 | > 300 | > 2.4 | –
Oc1cc(Cc2ccc3ccccc3c2)nc(S)n1 | > 300 | > 300 | – | –
Cc1nc(SC2CCCCC2)nc(O)c1Cc1ccccc1 | > 300 | > 300 | – | –
Cc1cccc(Cc2nc(SC3CCCCC3)nc(Cl)c2C)c1 | > 133 | 133 | – | –
Cc1c(O)nc(SC2CCCC2)nc1COc1ccccc1 | 24 | > 300 | > 13 | –
CCC(C)Sc1nc(O)cc(CSc2ccccc2)n1 (stereo not drawn) | 53 | 288 | 5.4 | –
CCCC(C)Sc1nc(O)cc(Cc2cccc3ccccc23)n1 (stereo not drawn) | 4.6 | 158 | 34 | –
Cc1c(Cc2cccc3ccccc23)nc(SC2CCCC2)[nH]c1=O | – | – | – | 45
Cc1c(O)nc(SC2CCCCC2)nc1-c1ccccc1 | > 300 | > 300 | – | –
Oc1cc(CSc2ccccc2)nc(S)n1 | > 300 | > 300 | – | –
Oc1cc(-c2ccccc2)nc(SC2CCCC2)n1 | > 300 | > 300 | – | –
Oc1cc(Cc2ccc3ccccc3c2)nc(SC2CCCC2)n1 | 3.7 | > 300 | > 8.1 | –
CCC(C)Sc1nc(O)c(C)c(CCc2ccccc2)n1 (stereo not drawn) | 18 | 105 | 6 | –
Oc1cc(COc2ccccc2)nc(S)n1 | > 300 | > 300 | – | –
CCC(C)Sc1nc(Cc2cccc3ccccc23)c(C)c(=O)[nH]1 (stereo not drawn) | – | – | – | 22.5
CCC(C)Sc1nc(O)c(C)c(Cc2cccc(C)c2)n1 (stereo not drawn) | – | 100 | 100 | –
CCC(C)Sc1nc(O)cc(-c2ccccc2)n1 (stereo not drawn) | > 300 | > 300 | – | –
Cc1c(O)nc(SC2CCCCC2)nc1Cc1cccc2ccccc12 | 63 | > 300 | > 4.7 | –
CCCCCCCCCCCSc1nc(O)cc(Cc2cccc3ccccc23)n1 | > 300 | > 300 | – | –

SMILES | EC50 (MT4 [1]) [µM] | CC50 (MT4 [2]) [µM] | Ratio [3] | IC50 [4] [µM]
Cc1c(O)nc(S)nc1CCc1ccccc1 | > 300 | > 300 | – | –
Cc1c(O)nc(SC2CCCCC2)nc1COc1ccccc1 | 22 | > 300 | > 14 | –
CCCc1cc(O)nc(SC(C)CC)n1 (stereo not drawn) | > 246 | 246 | – | –
Oc1cc(CSc2ccccc2)nc(SC2CCCCC2)n1 | 32 | > 300 | > 9.4 | –
CC(C)Sc1nc(O)cc(Cc2cccc3ccccc23)n1 | 1 | > 300 | > 300 | –
Oc1cc(-c2ccccc2)nc(SC2CCCCC2)n1 | > 300 | > 300 | – | –
Cc1cccc(Cc2nc(SC3CCCCC3)nc(N)c2C)c1 | > 200 | > 200 | – | –
Cc1c(O)nc(SC2CCCC2)nc1-c1ccccc1 | > 175 | 175 | – | –
CCC(C)Sc1nc(O)c(C)c(-c2ccccc2)n1 (stereo not drawn) | > 126 | 126 | – | –
Oc1cc(Cc2cccc3ccccc23)nc(SCc2ccccc2)n1 | 12.6 | > 300 | > 24 | –
Cc1cccc(Cc2nc(SC3CCCCC3)nc(N/N=C(/N)S)c2C)c1 | > 24 | 24 | – | –
Oc1cc(Cc2cccc3ccccc23)nc(SC2CCCCC2)n1 | 3.1 | > 300 | > 96 | –
CCC(C)Sc1nc(C)c(Cc2ccccc2)c(O)n1 (stereo not drawn) | > 300 | > 300 | – | –
Oc1cc(COc2ccccc2)nc(SC2CCCC2)n1 | 148 | > 300 | > 2 | –
Cc1c(O)nc(SC2CCCC2)nc1CCc1ccccc1 | 19 | > 300 | > 16 | –
CCC(CC)Sc1nc(O)cc(Cc2cccc3ccccc23)n1 | 4 | 200 | 50 | –
CCC(C)Sc1nc(O)cc(COc2ccccc2)n1 (stereo not drawn) | 52 | > 300 | > 6 | –
Oc1cc(Cc2cccc3ccccc23)nc(SC2CCCCCC2)n1 | 3 | > 300 | > 100 | –
CCC(C)Sc1nc(O)cc(CCc2ccccc2)n1 (stereo not drawn) | 125 | 180 | 1.4 | –
Cc1nc(SC2CCCC2)nc(O)c1Cc1ccccc1 | > 300 | > 300 | – | –
CCC(C)Sc1nc(COc2ccccc2)c(C)c(=O)[nH]1 (stereo not drawn) | – | – | – | > 100

SMILES | EC50 (MT4 [1]) [µM] | CC50 (MT4 [2]) [µM] | Ratio [3] | IC50 [4] [µM]
CCC(C)Sc1nc(O)c(C)c(CSc2ccccc2)n1 (stereo not drawn) | 23 | 75 | 3.3 | –
Oc1cc(COc2ccccc2)nc(SC2CCCCC2)n1 | > 300 | > 300 | – | –
Oc1cc(CCc2ccccc2)nc(SC2CCCCC2)n1 | 68 | 133 | 1.9 | –
Cc1c(O)nc(SC2CCCC2)nc1CSc1ccccc1 | 150 | > 300 | > 2 | –
CCC(C)Sc1nc(SC2CCCCC2)nc(Cc2cccc(C)c2)c1C (stereo not drawn) | > 300 | > 300 | – | –
Cc1cccc(Cc2nc(SC3CCCCC3)nc(S)c2C)c1 | 14.6 | 176 | 12 | –
CCCc1cc(O)nc(SC2CCCCC2)n1 | > 210 | 210 | – | –
Cc1c(O)nc(S)nc1Cc1cccc2ccccc12 | > 145 | 145 | – | –
Cc1cccc(Cc2nc(SC3CCCC3)nc(O)c2C)c1 | – | > 300 | > 500 | –
Cc1c(O)nc(SC2CCCC2)nc1Cc1ccc2ccccc2c1 | 15 | > 300 | > 20 | –
Oc1cc(CCc2ccccc2)nc(SC2CCCC2)n1 | 81.5 | 112 | 1.4 | –
Cc1c(O)nc(S)nc1CSc1ccccc1 | > 300 | > 300 | – | –
Oc1cc(CSc2ccccc2)nc(SC2CCCC2)n1 | 66 | 300 | 4.5 | –
Cc1c(O)nc(SC2CCCCC2)nc1CSc1ccccc1 | 150 | > 300 | > 2 | –
Cc1c(O)nc(S)nc1Cc1ccc2ccccc2c1 | > 91 | 91 | – | –
O=c1cc(Cc2cccc3ccccc23)nc(SC2CCCC2)[nH]1 | – | – | – | 48.7
COc1nc(SC2CCCCC2)nc(Cc2cccc(C)c2)c1C | > 300 | > 300 | – | –
Oc1cc(Cc2cccc3ccccc23)nc(S)n1 | > 300 | > 300 | – | –
CCC(C)Sc1nc(Cc2ccc3ccccc3c2)c(C)c(=O)[nH]1 (stereo not drawn) | – | – | – | 29.7
Cc1cccc(Cc2nc(SC3CCCCC3)n(C)c(=O)c2C)c1 | > 44 | 44 | – | –
Cc1cccc(Cc2nc(SC3CCCCC3)ncc2C)c1 | > 128 | 128 | – | –
